Data on 29 molecules can be found in ChEMBL document CHEMBL5033991, “Targeting the FtsZ Allosteric Binding Site with a Novel Fluorescence Polarization Screen, Cytological and Structural Approaches for Antibacterial Discovery” (J Med Chem, 2021).

≈ marks a conversion by molar mass, not a printed value. Calls of active or inactive are those of the source. No cut-off for these calls is given here.

The target of data set [1] is T1, Cell division protein FtsZ (Bacillus subtilis) (UniProt A5Z1V5).
T1 sequence (whole entry): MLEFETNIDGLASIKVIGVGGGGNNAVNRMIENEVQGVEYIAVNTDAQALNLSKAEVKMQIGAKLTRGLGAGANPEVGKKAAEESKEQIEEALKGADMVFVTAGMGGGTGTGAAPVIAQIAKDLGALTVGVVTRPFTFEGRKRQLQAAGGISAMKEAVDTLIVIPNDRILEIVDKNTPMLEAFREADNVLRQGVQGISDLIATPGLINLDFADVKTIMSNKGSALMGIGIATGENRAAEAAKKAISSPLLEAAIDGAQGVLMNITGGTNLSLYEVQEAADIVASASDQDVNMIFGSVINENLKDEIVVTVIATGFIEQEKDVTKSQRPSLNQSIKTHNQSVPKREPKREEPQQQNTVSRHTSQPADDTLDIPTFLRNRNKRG
As to the kind of experiment: Binding affinity to Bacillus subtilis FtsZ assessed as decrease in fluorescence anisotropy values at 20 to 200 uM by fluorescence anisotropy analysis. The conditions noted are these: dose 20-200 µM. In outline: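 Screen: probe (S)-2 (3 μM) with glutaraldehyde-cross-linked BsFtsZ-GMPCPP polymers (8 μM binding sites), each compound at 20 and 200 μM; raw anisotropy compared with partially bound probe, free probe and DMSO vehicle controls (2%, 4%). Hits checked for total intensity changes and with replicates lacking FtsZ.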
(In general: In fluorescence polarisation assays a small probe gives low polarisation when free and higher when bound to something large.)

Data set [2] has as its system Bacillus subtilis. Kind of data set: Inhibition of Bacillus subtilis cell division assessed as induction of filamentous phenotype at 25 to 100 uM incubated for 1.5 hrs by fluorescence microscopic analysis. In kind it is functional, organism-based. The conditions noted are these: dose 25-100 µM. The procedure, abridged: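 B. subtilis grown in cation-adjusted Mueller–Hinton broth to A600 0.1–0.2, then treated 1.5 h with fluorescent benzamide probe. Cells imaged by fluorescence microscopy using the probe's own fluorescence; filamentous phenotype scored as division inhibition.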

The target of data set [3] is T1, Cell division protein FtsZ (Bacillus subtilis). Kind of data set: Competitive binding affinity to Bacillus subtilis FtsZ at 10 uM in presence of PC190723 by fluorescence anisotropy analysis. In outline:
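Probe (10 μM) in buffer mixed with unassembled BsFtsZ (10 μM), then GMPCPP (0.1 mM). Polymerization started with MgCl2 (10 mM), anisotropy read 5–10 min later. PC190723 (10 μM) then added to displace probe, with anisotropy read 5 min after. Measured at 25 °C in an L-format spectrofluorometer at each probe's excitation/emission maxima.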

Data set [4] deals with Bacillus subtilis. As to the kind of experiment: Antimicrobial activity against Bacillus subtilis 168 assessed as inhibition of cell division incubated for 1.5 hrs by phase contrast microscopic analysis. It counts as functional. The procedure, abridged:
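B. subtilis 168 grown in cation-adjusted Mueller–Hinton broth at 37 °C to A600 0.1–0.2, then incubated with compound or DMSO vehicle. Cells observed by microscopy and cell lengths measured; division inhibition expressed as minimal division inhibitory concentration.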

In the next data set the test system is IMR-90. As to the kind of experiment: Cytotoxicity against human IMR-90 cells assessed as reduction in cell viability at MIC measured after 48 hrs by MTT assay. It counts as cell-based. The conditions noted are these: imr-90, 48 h. In general terms: Formazan colour is commonly taken as a measure of viable cells.
In data set [5] the target is T1, Cell division protein FtsZ (Bacillus subtilis). As to the kind of experiment: Induction of Bacillus subtilis FtsZ polymerization at 0.1 mM measured after 5 to 10 mins by fluorescence anisotropy analysis. The conditions noted are these: time 5-10 min.
The subject of data set [6] is Staphylococcus epidermidis. Kind of data set: Antimicrobial activity against Staphylococcus epidermidis assessed as inhibition of bacterial growth by CLSI based broth macrodilution method. It counts as functional. In outline: (§1)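 Cells grown in cation-adjusted Mueller–Hinton broth at 37 °C to A600 0.1–0.2, then exposed to compound or DMSO vehicle. MIC by broth macrodilution as the lowest concentration inhibiting growth.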

Data set [7] concerns Staphylococcus haemolyticus. Kind of data set: Antimicrobial activity against Staphylococcus haemolyticus assessed as inhibition of bacterial growth by CLSI based broth macrodilution method. In kind it is functional. In outline: as §1
The test system of data set [8] is Bacillus subtilis. As to the kind of experiment: Inhibition of Bacillus subtilis 168 cell division at 0.75 mM measured after 3 hrs by phase-contrast microscopic analysis. It counts as functional, organism-based. In outline:
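B. subtilis 168 grown in CAMHB at 37 °C to A600 0.1–0.2, exposed 3 h to compound or DMSO; cell lengths measured from phase-contrast images (n ≥ 30 cells).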

In data set [9] the target is T1, Cell division protein FtsZ (Bacillus subtilis). As to the kind of experiment: Inhibition of GFP-tagged FtsZ in Bacillus subtilis SU570 assessed as induction of irregular shaped z-ring formation at 0.2 uM incubated for 1.5 hrs. The conditions noted are these: dose 200.0 µM, in the assay text read “0.2 mM” for “0.2 uM”. The procedure, abridged:
(§2)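 B. subtilis SU570 expressing FtsZ-GFP grown in cation-adjusted Mueller–Hinton broth at 30 °C to A600 0.1–0.2, then grown 1.5 h with compound or DMSO vehicle. FtsZ-GFP localization (Z-rings, foci) assessed by fluorescence microscopy.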

Data set [10] shares this target. As to the kind of experiment: Inhibition of GFP-tagged FtsZ in Bacillus subtilis SU570 assessed as delocalization into punctate foci at 0.2 uM incubated for 1.5 hrs. The conditions noted are these: dose 200.0 µM, in the assay text read “0.2 mM” for “0.2 uM”. In outline:
as §2

For data set [11], the target named is T2, Cell division protein FtsZ (Bacillus subtilis, UniProt A5Z1V5).
T2 sequence (A5Z1V5 whole entry): T1 sequence (whole entry)
Kind of data set: Displacement of free fluorescent probe from inter domain cleft of stabilized Bacillus subtilis FtsZ assessed as dissociation constant in presence of GMPCPP by fluorescence anisotropy analysis. The procedure, abridged: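 BsFtsZ polymers assembled in HEPES buffer pH 6.8 with 10 mM MgCl2 and GMPCPP, cross-linked with 0.15% glutaraldehyde, quenched with NaBH4. Competitor titrated into 7–8 μM polymers plus (S)-2 (3 μM) or 2–3 μM polymers plus (R)-5 (3 μM), 0.1 mM GMPCPP, 25 °C. Initial probe bound fraction 0.4–0.5; KD numerically fitted by competition model; mean ± SEM.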

In data set [12] the target is T1, Cell division protein FtsZ (Bacillus subtilis). As to the kind of experiment: Binding affinity to Bacillus subtilis FtsZ polymer assessed as dissociation constant by fluorescence anisotropy analysis.

Turning to `CC1=CC(=O)c2c(O)cccc2C1=O`, in [1], the result was inactive.
On to `CCC[C@H](COc1ccc(F)c(C(N)=O)c1F)Nc1ccc([N+](=O)[O-])c2nonc12`, for which the inhibition result with Bacillus subtilis [2] was “Active”.
As to `NC(=O)c1cccc(NCc2cccc(Cl)c2)c1`, the outcome in [1] was inactive.
Consider `CCC[C@@H](CNc1ccc([N+](=O)[O-])c2nonc12)Oc1ccc(F)c(C(N)=O)c1F`, for which the inhibition result with Bacillus subtilis [2] was “Active”.
Regarding `NC(=O)c1ccc(NCc2cccc(Cl)c2)cc1`, in [1], the outcome was inactive.
Consider `CCCC(CNc1ccc([N+](=O)[O-])c2nonc12)Oc1ccc(F)c(C(N)=O)c1F` (centres undefined), for which the result in data set [3] was Active.
As for `CCN(CC)CCNc1nc(/C=C/c2ccc(Cl)cc2)nc2cc3ccccc3cc12`, in data set [1], the result was inactive.
In the case of `CCCC(COc1ccc(F)c(C(N)=O)c1F)Nc1ccc([N+](=O)[O-])c2nonc12` (centres undefined), in data set [3], the outcome was Active.
On the same count and under the same terms, under `CCCCCCCCC(CNc1ccc([N+](=O)[O-])c2nonc12)Oc1ccc(F)c(C(N)=O)c1F` (centres undefined) stands “inactive”.
As usually defined, the MIC is the lowest concentration found to suppress growth. Consider `NC(c1cccc(OCc2cccc(Cl)c2)c1)C(F)(F)F` (centres undefined), for which, in the data set with Bacillus subtilis [4], the MIC was 250 µM (≈ 78.9 µg/mL).
As to `CCC[C@H](CNc1ccc([N+](=O)[O-])c2nonc12)Oc1ccc(F)c(C(N)=O)c1F`, in the data set with Bacillus subtilis [2], the inhibition entry is “inactive”.
`CN(Cc1cccc(Cl)c1)c1ccc(C(N)=O)cc1`: the outcome in [1] was inactive.
For `Oc1ccc(/C=C/c2cc(O)cc(O)c2)cc1`, the outcome in data set [1] was inactive.
With `NC(=O)c1c(F)ccc(OCCNc2cccc(C(F)(F)F)c2)c1F`, the Activity entry with IMR-90 is on record as “Non-Toxic”.
`CCC[C@@H](COc1ccc(F)c(C(N)=O)c1F)Nc1ccc([N+](=O)[O-])c2nonc12`: the inhibition entry in the data set on Bacillus subtilis [2] was “Active”.
With `Nc1nc2c(ncn2[C@@H]2O[C@H](CO[P@@](=O)(O)C[P@@](=O)(O)OP(=O)(O)O)[C@@H](O)[C@H]2O)c(=O)[nH]1`, in [5], the outcome was Active.
As to `CCC[C@H](COc1ccc(F)c(C(N)=O)c1F)Nc1cccc(C(F)(F)F)c1`, in the data set on IMR-90, the Activity result was “Non-Toxic”.
Consider `CCCC(COc1ccc(F)c(C(N)=O)c1F)Nc1cccc(C(F)(F)F)c1` (racemic), for which the MIC in [6] and in [7] was 50 µM (≈ 20.1 µg/mL) each time.
Regarding `O=C(O)CCN(Cc1ccccc1)Cc1cccc(Sc2ccccc2)c1`, the outcome in data set [1] was inactive.
`CN(Cc1cccc(Cl)c1)c1cccc(C(N)=O)c1`: the inhibition result (in the data set with Bacillus subtilis [8]; in data set [9]; in data set [10]) was “Active” in each case. Besides, the outcome in data set [1] was inactive.
Turning to `FC(F)(F)c1cccc(COc2cccc(-c3ncc[nH]3)c2)c1`, the MIC in the data set on Bacillus subtilis [4] is 50 µM (≈ 15.9 µg/mL).
Still for that read-out and setting: under `Clc1cccc(COc2cccc(-c3ncc[nH]3)c2)c1` stands 50 µM (≈ 14.2 µg/mL).
As for `NC(=O)c1c(F)ccc(OCc2cccc(Cl)c2)c1F`, in the data set on IMR-90, the Activity entry is given as “Non-Toxic”.
Take `O=C(Oc1cc(OC(=O)c2cc(O)cc(O)c2)c2ccccc2c1)c1ccc(O)c(O)c1`: in [1], the outcome was Active.
On to `CCCCCC(CNc1ccc([N+](=O)[O-])c2nonc12)Oc1ccc(F)c(C(N)=O)c1F` (centres undefined), for which, in [3], the result was inactive.
On the same count and under the same terms, the result for `NC(=O)c1c(F)ccc(OCCNc2ccc([N+](=O)[O-])c3nonc23)c1F` reads “Active”.
Usually Kd stands for the concentration at which binding is half-saturated. Consider `NC(=O)c1c(F)ccc(OCc2nc3cc(Cl)cnc3s2)c1F`, for which, in [11], the dissociation constant (Kd) is under 100 nM. Also, the Activity in data set [12] is under 0.1 µM.
Regarding `NC(=O)c1c(F)ccc(OCc2cccc(C(F)(F)F)c2)c1F`, the Activity result with IMR-90 is reported as “Non-Toxic”.
With `O=C(O)C(=O)c1cn(Cc2ccccc2)c2ccc(-c3ccc(OC(F)(F)F)cc3)cc12`, the outcome in [1] was inactive.
